The source made the active and inactive calls. The calls are words filed in the database; no cut-off is given here.
What was measured:
[1] = system: HepG2; assay: Cytotoxicity against human HepG2 cells after 48 hrs by MTT assay; type: functional, cell-based; conditions: HepG2, 48 h
Summary of the method: (§1)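 MTT cytotoxicity assay run against HepG2 and BEL-7404 liver cancer, SK-OV-3 ovarian, NCI-H460 large-cell lung cancer and HL-7702 normal liver cells. 5-fluorouracil and cisplatin served as positive controls. IC50 is given as mean ± SD of three repeat experiments.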

[2] = system: SK-OV-3; assay: Cytotoxicity against human SKOV3 cells after 48 hrs by MTT assay; type: functional, cell-based; conditions: SK-OV-3, 48 h; summary of the method: as §1
[3] = system: L02; assay: Cytotoxicity against human HL-7702 cells after 48 hrs by MTT assay; type: cell-based; conditions: L02, 48 h; summary of the method: as §1
[4] = system: BEL-7404 tumor cell line; assay: Cytotoxicity against human Bel7404 cells after 48 hrs by MTT assay; type: functional, cell-based; conditions: BEL-7404, 48 h; summary of the method: as §1
[5] = system: NCI-H460; assay: Cytotoxicity against human NCI-H460 cells after 48 hrs by MTT assay; type: functional, cell-based; conditions: NCI-H460, 48 h; summary of the method: as §1
[6] = system: HepG2; assay: Upregulation of p53 protein expression in human HepG2 cells at 10 uM after 12 hrs by Western blot analysis; type: functional, cell-based
[7] = system: BEL-7404 tumor cell line; assay: Antitumor activity against human Bel7404 cells xenografted in Balb/c nude mouse assessed as tumor growth inhibition at 25 mg/kg/2 days, ip for 20 days measured on day 21 post last dose relative to control; type: functional; conditions: BEL-7404, ip, read-out: TGI
[8] = system: BEL-7404 tumor cell line; assay: Antitumor activity against human Bel7404 cells xenografted in Balb/c nude mouse assessed as relative tumor volume increment rate at 25 mg/kg/2 days, ip for 20 days measured on day 21 post last dose relative to control; type: functional

Row | Structure (SMILES) | IC50 [1] | IC50 [2] | IC50 [3] | IC50 [4] | IC50 [5] | Activity [6] | inhibition in vivo at 25 mg/kg [7] | T/C [8]
1 | O=c1[nH]c2ccccc2cc1-c1nc2cc([N+](=O)[O-])ccc2[nH]1 | > 100 µM | > 100 µM | > 100 µM | > 100 µM | > 100 µM |  |  | 
2 | O=c1[nH]c2ccccc2cc1-c1nc2cc(F)ccc2[nH]1 | 15.2 µM | 18.3 µM | > 100 µM | 27.4 µM | 24.2 µM |  |  | 
3 | O=c1[nH]c2cc3c(cc2cc1-c1nc2cc([N+](=O)[O-])ccc2[nH]1)OCO3 | > 100 µM | > 100 µM | > 100 µM | > 100 µM | > 100 µM |  |  | 
4 | COc1ccc2[nH]c(=O)c(-c3nc4cc(F)ccc4[nH]3)cc2c1 | > 100 µM | > 100 µM | > 100 µM | > 100 µM | > 100 µM |  |  | 
5 | Cc1ccc2[nH]c(=O)c(-c3nc4ccccc4[nH]3)cc2c1 | > 100 µM | > 100 µM | > 100 µM | > 100 µM | > 100 µM |  |  | 
6 | O=c1[nH]c2cc3c(cc2cc1-c1nc2cc(Br)ccc2[nH]1)OCO3 | > 100 µM | > 100 µM | > 100 µM | > 100 µM | > 100 µM |  |  | 
7 | Cc1ccc2[nH]c(=O)c(-c3nc4cc([N+](=O)[O-])ccc4[nH]3)cc2c1 | > 100 µM | > 100 µM | > 100 µM | > 100 µM | > 100 µM |  |  | 
8 | Cc1ccc2[nH]c(=O)c(-c3nc4cc(F)ccc4[nH]3)cc2c1 | > 100 µM | > 100 µM | > 100 µM | > 100 µM | > 100 µM |  |  | 
9 | Cc1cc2nc(-c3cc4ccccc4[nH]c3=O)[nH]c2cc1C | > 100 µM | > 100 µM | > 100 µM | > 100 µM | > 100 µM |  |  | 
10 | COc1ccc2[nH]c(=O)c(-c3nc4cc(C)c(C)cc4[nH]3)cc2c1 | > 100 µM | > 100 µM | > 100 µM | > 100 µM | > 100 µM |  |  | 
11 | Cc1ccc2[nH]c(=O)c(-c3nc4cc(Br)ccc4[nH]3)cc2c1 | > 100 µM | > 100 µM | > 100 µM | > 100 µM | > 100 µM |  |  | 
12 | O=c1[nH]c2ccccc2cc1-c1nc2ccccc2[nH]1 | 29.6 µM | 13.8 µM | > 100 µM | > 100 µM | > 100 µM | inactive |  | 
13 | COc1ccc2[nH]c(=O)c(-c3nc4cc(Br)ccc4[nH]3)cc2c1 | > 100 µM | > 100 µM | > 100 µM | > 100 µM | > 100 µM |  |  | 
14 | O=c1[nH]c2ccccc2cc1-c1nc2cc(Br)ccc2[nH]1 | 10.8 µM | 11.4 µM | > 100 µM | 14.5 µM | 16.8 µM |  |  | 
15 | O=c1[nH]cc(F)c(=O)[nH]1 [FLUOROURACIL] |  |  |  | 40.2 µM |  |  | 34.5% | 56.1%
16 | COc1ccc2[nH]c(=O)c(-c3nc4cc([N+](=O)[O-])ccc4[nH]3)cc2c1 | > 100 µM | > 100 µM | > 100 µM | > 100 µM | > 100 µM |  |  | 
17 | O=c1[nH]c2cc3c(cc2cc1-c1nc2ccccc2[nH]1)OCO3 | 25.6 µM | 32.2 µM | > 100 µM | > 100 µM | > 100 µM |  |  | 
18 | Cc1cc2nc(-c3cc4cc5c(cc4[nH]c3=O)OCO5)[nH]c2cc1C | 18.7 µM | 10.6 µM | > 100 µM | 15.7 µM | 23.8 µM |  |  | 
19 | Cc1ccc2[nH]c(=O)c(-c3nc4cc(Cl)ccc4[nH]3)cc2c1 | 26.6 µM | 33 µM | > 100 µM | 39 µM | 36.5 µM |  |  | 
20 | COc1ccc2[nH]c(=O)c(-c3nc4cc(Cl)ccc4[nH]3)cc2c1 | > 100 µM | > 100 µM | > 100 µM | > 100 µM | > 100 µM |  |  | 
21 | Cc1ccc2[nH]c(=O)c(-c3nc4cc(C)c(C)cc4[nH]3)cc2c1 | > 100 µM | > 100 µM | > 100 µM | > 100 µM | > 100 µM |  |  | 
22 | COc1ccc2[nH]c(=O)c(-c3nc4ccccc4[nH]3)cc2c1 | > 100 µM | > 100 µM | > 100 µM | > 100 µM | > 100 µM |  |  | 
23 | O=c1[nH]c2cc3c(cc2cc1-c1nc2cc(F)ccc2[nH]1)OCO3 | 12.4 µM | > 100 µM | > 100 µM | 10.3 µM | > 100 µM |  |  | 

From ChEMBL document CHEMBL4270594, “Design, synthesis and pharmacological evaluation of new 3-(1H-benzimidazol-2-yl)quinolin-2(1H)-one derivatives as potential antitumor agents” (Eur J Med Chem, 2018)
